The values that follow come from PubChem BioAssay.

Activity calls are given as the source filed them.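 Rule for the calls, unless noted: active = viability at or below 30% in both replicate assays; inconclusive = viability at or below 30% in just one of the two assays; inactive = the rest.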

A short description of assay [1]: Her2 expression decrease, cell viability multiplex – SKBR3 breast tumor cells, AlphaScreen, ATP viability, primary screen (AID 461;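 active = Her2 level under about 52% in both replicate screens, with viability over 70% of control, limit read from the data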;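 for Her2 level: lower value means less Her2 protein in the cells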;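 for viability: percent of carrier control wells set as 100% viability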). The settings on record: SKBR3 Her2 protein level, 18-24 h, measured here: SKBR3 viability, ATP luminescence, at 10 µM. In general terms: Bead proximity is the source of the signal in Alpha formats.
The target of assay [2] is Receptor tyrosine-protein kinase erbB-2 (Homo sapiens) (UniProt P04626). Described as above. The conditions noted are these: 18-24 h, at 10 µM, stronger effect = lower value.
Chain of Receptor tyrosine-protein kinase erbB-2 (Homo sapiens) (P04626 whole entry, looked up): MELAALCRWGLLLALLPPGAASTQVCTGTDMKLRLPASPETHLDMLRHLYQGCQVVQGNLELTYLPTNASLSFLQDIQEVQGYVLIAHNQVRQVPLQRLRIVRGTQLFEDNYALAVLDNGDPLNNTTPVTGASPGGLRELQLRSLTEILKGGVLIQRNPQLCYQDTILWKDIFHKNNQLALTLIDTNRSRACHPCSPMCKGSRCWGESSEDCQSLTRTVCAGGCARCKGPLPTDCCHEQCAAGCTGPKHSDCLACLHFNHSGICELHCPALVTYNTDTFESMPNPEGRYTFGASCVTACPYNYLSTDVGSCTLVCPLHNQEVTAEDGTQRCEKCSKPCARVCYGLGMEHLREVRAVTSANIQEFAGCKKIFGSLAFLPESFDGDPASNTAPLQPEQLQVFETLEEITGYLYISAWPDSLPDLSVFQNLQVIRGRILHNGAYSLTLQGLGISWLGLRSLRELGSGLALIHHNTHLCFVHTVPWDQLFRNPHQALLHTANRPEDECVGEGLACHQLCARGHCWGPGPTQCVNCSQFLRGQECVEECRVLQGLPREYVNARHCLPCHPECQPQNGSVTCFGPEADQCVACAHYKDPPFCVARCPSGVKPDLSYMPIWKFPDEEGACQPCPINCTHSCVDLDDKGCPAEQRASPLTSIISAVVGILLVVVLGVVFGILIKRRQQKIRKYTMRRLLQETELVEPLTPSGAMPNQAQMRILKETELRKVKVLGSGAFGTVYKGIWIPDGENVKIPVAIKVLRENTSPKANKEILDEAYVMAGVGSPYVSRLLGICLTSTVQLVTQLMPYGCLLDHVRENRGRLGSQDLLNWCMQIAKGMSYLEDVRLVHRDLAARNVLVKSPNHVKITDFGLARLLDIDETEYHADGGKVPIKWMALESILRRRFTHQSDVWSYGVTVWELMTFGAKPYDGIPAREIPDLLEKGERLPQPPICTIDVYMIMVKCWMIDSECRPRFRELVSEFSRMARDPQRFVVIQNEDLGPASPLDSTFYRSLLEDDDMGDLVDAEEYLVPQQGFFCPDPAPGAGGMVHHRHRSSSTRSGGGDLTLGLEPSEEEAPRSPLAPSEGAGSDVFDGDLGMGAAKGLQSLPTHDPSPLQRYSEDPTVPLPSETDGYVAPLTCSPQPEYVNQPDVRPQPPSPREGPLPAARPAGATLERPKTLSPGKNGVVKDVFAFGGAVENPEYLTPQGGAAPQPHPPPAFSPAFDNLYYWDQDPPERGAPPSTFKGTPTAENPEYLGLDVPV
The nature of assay [3]: reduced viability of SK-BR-3 breast cancer cells – cell-based, 24 h, human, pilot screen (AID 572;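 active = viability at or below 10% of carrier control in both of two separate runs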;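 note: compound exposure lasted between 18 and 24 h rather than exactly 24 h; 100% = carrier-treated control wells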). The conditions noted are these: SK-BR-3 viability, CellTiter-Glo luminescence, at 10 µM, stronger effect = lower value. A general note: In ATP-based viability assays light output follows the ATP content of the culture.
The nature of assay [4]: HUVEC growth inhibition – cell-based, human, primary screen (AID 575).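 Note: 100% = median of untreated cell wells with 0.1% DMSO on each plate.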 The settings on record: HUVEC proliferation, CellTiter-Glo luminescence, 72 h; at 10 µM; stronger effect = lower value. The procedure, abridged:
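Assay system: primary human umbilical vein endothelial cells / Buffer or medium: endothelial basal medium with 2% FBS plus growth supplements / Compound dosing: one dose, 10 µM final, 0.1% DMSO / Timing: 72 h treatment at 37 °C / Signal: CTG luminescence / Benchmarks: 32 DMSO-only cell-control wells (high), 32 MePR drug-control wells (low) per plate / Plate: collagen-coated 384-well format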

The nature of assay [5]: H69AR cell proliferation blockers – human, duplicate replicates, primary screen (AID 580;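 active = viability at or under a set limit in both replicates, limit being median viability minus 3 SD, cut at about 48% in these data, passing the limit was not always enough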;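 note: 100% = mean luminescence of untreated wells and 0% = no signal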). The settings on record: H69AR lung tumor cells viability, ATP luminescence, 72 h; at 10 µM; stronger effect = lower value.
Assay [6] can be described thus: MRP1 drug-resistance reversers in H69AR cells – cell-based, doxorubicin co-treatment, pilot screen (AID 601;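 active = viability loss from added drug above about 55%, and viability with drug at most 40%, in both replicates, limit read from the data, passing the limit was not always enough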). The conditions noted are these: CellTiter-Glo, 72 h, at 10 µM; for differential viability (reversal): stronger effect = higher value.
Assay [7] in a line: yeast transport mutant growth inhibition pilot in 384-well plates, post-Golgi transport modulator project (AID 636; in the data active = inhibition above about 31%). The conditions noted are these: absorbance 615 nm, about 18 h, stronger effect = higher value.
Assay [8] can be described thus: growth suppression of yeast trafficking mutant, preliminary HTS, modulators of trafficking downstream of Golgi apparatus project, 1536-format plate, OD 615 nm (AID 637; in the data active = inhibition above about 30%). The settings on record: yeast transport mutant growth, absorbance 615 nm, 18 h; stronger effect = higher value.
The mark [9] stands for this setting: H69AR cells + 2 uM doxorubicin, measured here: viability with 2 uM doxorubicin, stronger effect = lower value.
Where [10] appears, read: H69AR cells, compound alone cytotoxicity.

By viability is commonly meant a read-out of living cells in per cent, often relative to untreated cells. By inhibition is commonly meant the drop in the measured response relative to a control, in per cent. In the case of `CCOC(=O)c1cccc(NC(=O)C2CCN(S(=O)(=O)c3cccs3)CC2)c1`, the viability in assay [1] is 75.5%; in assay [3], 75.5% (inactive); in assay [4], 60.7% (inactive); in assay [5] it was 65% (inactive); in assay [6] (setting [9]) it was 72.9%; in assay [6] (setting [10]), 65%. Moreover, the Her2 level in assay [2] was 96% (inactive). Also, the differential viability (reversal) in assay [6] (H69AR cells + 2 uM doxorubicin) was -7.91% (inactive). For the same compound, the inhibition was -5.58% (inactive) in assay [7] and -3.81% (inactive) in assay [8].

Regarding `CC1(C)NC(=O)N(CC(O)COc2ccc(-c3ccccc3)cc2)C1=O` (stereo not given), the viability was 101% in assay [1]; 101% (inactive) in assay [3]; 74.3% (inactive) in assay [4]; 96.7% (inactive) in assay [5]; 93.5% in assay [6] (setting [9]); 96.7% in assay [6] (setting [10]). Further, the Her2 level in assay [2] is 102% (inactive). In assay [6] (H69AR cells + 2 uM doxorubicin), the differential viability (reversal) is 3.21% (inactive). Besides, the inhibition is -2.24% (inactive) in assay [7] and -4.83% (inactive) in assay [8].

Consider `O=S(CC(O)COCc1ccc(Cl)cc1)c1ccccn1` (stereo not given), for which the viability was 100% in assay [1]; 100% (inactive) in assay [3]; 111% (inactive) in assay [4]; 93% (inactive) in assay [5]; 91.5% in assay [6] (setting [9]); 93% in assay [6] (setting [10]). The Her2 level in assay [2] is 90.5% (inactive). For the same compound, the differential viability (reversal) in assay [6] (H69AR cells + 2 uM doxorubicin) is 1.46% (inactive). The inhibition was -1.95% (inactive) in assay [7] and -3.93% (inactive) in assay [8].

`CCC(C)(C(=O)NC1CCCC1)N(Cc1cccs1)C(=O)Cc1cccs1` (stereo not given): the viability in assay [1] is 122%; in assay [3], 122% (inactive); in assay [4], 103% (inactive); in assay [5], 96.8% (inactive); in assay [6] (setting [9]), 81.3%; in assay [6] (setting [10]), 96.8%. Also, in assay [2], the Her2 level is 93% (inactive). For the same compound, the differential viability (reversal) in assay [6] (H69AR cells + 2 uM doxorubicin) was 15.6% (inactive). Moreover, the inhibition in assay [7] is -7.53% (inactive); in assay [8], -0.63% (inactive).

On to `COC(=O)c1ccc(Oc2nc(NC(C)C)nc(N(C)C)n2)cc1`, for which the viability is 102% in assay [1]; 102% (inactive) in assay [3]; 97.2% (inactive) in assay [4]; 89.5% (inactive) in assay [5]; 97.1% in assay [6] (setting [9]); 89.5% in assay [6] (setting [10]). Besides, the Her2 level in assay [2] was 91.5% (inactive). Besides, the differential viability (reversal) in assay [6] (H69AR cells + 2 uM doxorubicin) was -7.6% (inactive). Besides, the values for the inhibition in assay [7] and in assay [8] were -5.14% (inactive) and -2.46% (inactive), respectively.

`O=S(=O)(c1ccc(S(=O)(=O)N(Cc2ccco2)Cc2ccccc2Cl)cc1)N1CCCC1`: the viability in assay [1] was 96%; in assay [3] it was 96% (inactive); in assay [4] it was 79% (inactive); in assay [5], 76.6% (inactive); in assay [6] (setting [9]), 64.2%; in assay [6] (setting [10]), 76.6%. In addition, the Her2 level in assay [2] was 74.5% (inactive). Also, the differential viability (reversal) in assay [6] (H69AR cells + 2 uM doxorubicin) was 12.4% (inactive). For the same compound, the inhibition in assay [7] was -5.54% (inactive); in assay [8], 8.1% (inactive).

`Cc1nn(-c2ccccc2)c2c1C(O)n1c(nc3ccccc31)S2` (stereo not given): the viability in assay [1] is 91%; in assay [3], 91% (inactive); in assay [4], 50.9% (inactive); in assay [5], 26.2% (active); in assay [6] (setting [9]), 34.4%; in assay [6] (setting [10]) it was 26.2%. The Her2 level in assay [2] is 77.5% (inactive). The differential viability (reversal) in assay [6] (H69AR cells + 2 uM doxorubicin) is -8.14% (inactive). The inhibition is -6.85% (inactive) in assay [7] and -0.79% (inactive) in assay [8].

For the compound `Cn1c(=O)[nH]c(=O)c2c1nc(NCCCn1ccnc1)n2Cc1ccccc1`, the viability in assay [1] is 89%; in assay [3] it was 89% (inactive); in assay [4], 97.9% (inactive); in assay [5], 95.8% (inactive); in assay [6] (setting [9]) it was 91.7%; in assay [6] (setting [10]), 95.8%. Also, the Her2 level in assay [2] was 108% (inactive). For the same compound, in assay [6] (H69AR cells + 2 uM doxorubicin), the differential viability (reversal) is 4.16% (inactive). Besides, the figures for the inhibition in assay [7] and in assay [8] were -1.47% (inactive) and -3.44% (inactive), respectively.

With `Cc1cncn1CCc1nc2c3ccccc3nc(=S)n2[nH]1`, the viability was 110% in assay [1]; 110% (inactive) in assay [3]; 89.2% (inactive) in assay [4]; 88.8% (inactive) in assay [5]; 92.9% in assay [6] (setting [9]); 88.8% in assay [6] (setting [10]). Further, the Her2 level in assay [2] is 88.5% (inactive). The differential viability (reversal) in assay [6] (H69AR cells + 2 uM doxorubicin) was -4.09% (inactive). Besides, the inhibition was -3.68% (inactive) in assay [7] and -4.13% (inactive) in assay [8].

Regarding `Cc1ccc(C2/C(=C(/O)c3cnn(-c4ccccc4)c3C)C(=O)C(=O)N2CCN2CCOCC2)o1` (stereo not given), the viability in assay [1] was 77.5%; in assay [3] it was 77.5% (inactive); in assay [4], 112% (inactive); in assay [5], 85% (inactive); in assay [6] (setting [9]) it was 77.1%; in assay [6] (setting [10]) it was 85%. The Her2 level in assay [2] was 79% (inactive). For the same compound, the differential viability (reversal) in assay [6] (H69AR cells + 2 uM doxorubicin) is 7.89% (inactive). For the same compound, the inhibition in assay [7] was -4.61% (inactive); in assay [8], -1.09% (inactive).

Consider `Cn1cnnc1Sc1nc2c(c(=O)n(C)c(=O)n2C)n1C`, for which the viability in assay [1] was 87%; in assay [3], 87% (inactive); in assay [4], 107% (inactive); in assay [5] it was 102% (inactive); in assay [6] (setting [9]) it was 96.5%; in assay [6] (setting [10]) it was 102%. Besides, the Her2 level in assay [2] was 98.5% (inactive). Besides, the differential viability (reversal) in assay [6] (H69AR cells + 2 uM doxorubicin) is 5.7% (inactive). In addition, the inhibition was -0.79% (inactive) in assay [7] and -9.09% (inactive) in assay [8].

For the compound `Cc1coc(NC(=O)CSc2nc(-c3ccncc3)cc(C(F)(F)F)c2C#N)n1`, the viability in assay [1] was 106%; in assay [3], 106% (inactive); in assay [4] it was 79% (inactive); in assay [5] it was 71.8% (inactive); in assay [6] (setting [9]), 70.4%; in assay [6] (setting [10]), 71.8%. Besides, the Her2 level in assay [2] is 71% (inactive). In assay [6] (H69AR cells + 2 uM doxorubicin), the differential viability (reversal) is 1.41% (inactive). In addition, the values for the inhibition in assay [7] and in assay [8] were -2.5% (inactive) and 0.73% (inactive), respectively.

Consider `CCOC(=O)N1CCC(NC(=O)CCC(=O)N2CC(C)Oc3ccc(Cl)cc32)CC1` (stereo not given), for which the viability in assay [1] is 104%; in assay [3], 104% (inactive); in assay [4] it was 94.6% (inactive); in assay [5] it was 92.5% (inactive); in assay [6] (setting [9]) it was 85.8%; in assay [6] (setting [10]) it was 92.5%. Besides, the Her2 level in assay [2] was 96% (inactive). In assay [6] (H69AR cells + 2 uM doxorubicin), the differential viability (reversal) was 6.71% (inactive). Further, the inhibition was -5.53% (inactive) in assay [7] and -9.33% (inactive) in assay [8].

With `CCCCc1ccc(NC(=O)COCC)cc1`, the viability in assay [1] is 110%; in assay [3] it was 110% (inactive); in assay [4], 92.1% (inactive); in assay [5], 93.1% (inactive); in assay [6] (setting [9]), 85.9%; in assay [6] (setting [10]) it was 93.1%. Further, the Her2 level in assay [2] was 94% (inactive). In assay [6] (H69AR cells + 2 uM doxorubicin), the differential viability (reversal) was 7.21% (inactive). Also, the inhibition in assay [7] is -2.63% (inactive); in assay [8], 5.08% (inactive).

On to `COc1ccc2cc(CN(CCO)C(=O)c3ccc(Br)cc3)c(=O)[nH]c2c1`, for which the viability in assay [1] is 98%; in assay [3] it was 98% (inactive); in assay [4] it was 90.2% (inactive); in assay [5], 110% (inactive); in assay [6] (setting [9]), 90.3%; in assay [6] (setting [10]) it was 110%. Also, the Her2 level in assay [2] was 81.5% (inactive). In addition, in assay [6] (H69AR cells + 2 uM doxorubicin), the differential viability (reversal) is 19.2% (inactive). The values for the inhibition in assay [7] and in assay [8] were -4.93% (inactive) and 5.41% (inactive), respectively.

`O=C(CN1C(=O)CCSc2ccccc21)Nc1ccc2c(c1)OCO2`: the viability in assay [1] is 124%; in assay [3] it was 124% (inactive); in assay [4], 97.6% (inactive); in assay [5] it was 103% (inactive); in assay [6] (setting [9]), 103%; in assay [6] (setting [10]), 103%. Further, the Her2 level in assay [2] is 85.5% (inactive). The differential viability (reversal) in assay [6] (H69AR cells + 2 uM doxorubicin) is 0.09% (inactive). The inhibition was -2.5% (inactive) in assay [7] and -4.13% (inactive) in assay [8].
